The values below come from ChEMBL document CHEMBL5661979, “Pharmacological inhibition of BMK1 suppresses tumor growth through promyelocytic leukemia protein” (Cancer Cell, 2010).

In test [1] the target is Tyrosine-protein kinase Lyn (Homo sapiens, UniProt P07948). In words: Inhibition of LYN in human HeLa cells lysate pre incubated for 15 mins followed by ATP acyl phosphate probe addition and measured after 10 mins by LC-MS/MS analysis. The class given is subcellular.
Test [2] deals with T1, Phosphatidylinositol 5-phosphate 4-kinase type-2 alpha (Homo sapiens) (UniProt P48426).
T1 sequence (whole entry): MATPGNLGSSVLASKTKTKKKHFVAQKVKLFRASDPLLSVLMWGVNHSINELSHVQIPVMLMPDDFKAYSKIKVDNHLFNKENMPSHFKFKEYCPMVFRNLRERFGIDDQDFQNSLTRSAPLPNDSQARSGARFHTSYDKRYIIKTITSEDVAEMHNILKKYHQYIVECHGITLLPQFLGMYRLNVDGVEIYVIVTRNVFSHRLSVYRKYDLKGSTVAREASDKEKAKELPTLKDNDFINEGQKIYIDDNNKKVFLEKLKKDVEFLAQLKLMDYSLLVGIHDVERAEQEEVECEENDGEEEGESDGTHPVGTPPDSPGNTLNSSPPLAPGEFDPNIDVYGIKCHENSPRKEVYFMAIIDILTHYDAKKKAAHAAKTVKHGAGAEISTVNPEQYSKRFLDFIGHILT
Nature of the test: Inhibition of PIP5K2A LIP site in human HeLa cells lysate at 50 uM pre incubated for 15 mins followed by ADP acyl phosphate probe addition and measured after 10 mins by LC-MS/MS analysis relative to control. The class given is subcellular. The note with it: time 25.0 min.

Test [3] concerns the target Serine/threonine-protein kinase 3 (Homo sapiens, UniProt Q13188). Nature of the test: Inhibition of MST2 in human HeLa cells lysate pre incubated for 15 mins followed by ADP acyl phosphate probe addition and measured after 10 mins by LC-MS/MS analysis. The class given is subcellular.
The target in test [4] is Tyrosine-protein kinase ABL (Homo sapiens, UniProt P00519+P42684). Nature of the test: Inhibition of ABL1/2 in human HeLa cells lysate at 50 uM pre incubated for 15 mins followed by ATP acyl phosphate probe addition and measured after 10 mins by LC-MS/MS analysis relative to control. The class given is subcellular. The note with it: time 25.0 min. The method, boiled down:
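HeLa cell lysates (5 mg/mL total protein) were preincubated with inhibitor at 0, 0.8, 2, 10 or 50 μM for 15 min. ATP or ADP acylphosphate probe was then added (5 μM final) for 10 min, and reactions were stopped with urea. Up to four fragment ions per kinase probe-peptide were quantified by targeted MS. % inhibition was taken relative to untreated lysate. Run in duplicate.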

Test [5] addresses Rho-associated protein kinase (Homo sapiens, UniProt O75116+Q13464). Nature of the test: Inhibition of ROCK1/2 in human HeLa cells lysate at 50 uM pre incubated for 15 mins followed by ATP acyl phosphate probe addition and measured after 10 mins by LC-MS/MS analysis relative to control. The note with it: time 25.0 min. The class given is subcellular.
In test [6] the target is Ribosomal protein S6 kinase alpha-1 (Homo sapiens, UniProt Q15418). Nature of the test: Inhibition of RSK1 domain 2 K2 site in human HeLa cells lysate pre incubated for 15 mins followed by ADP acyl phosphate probe addition and measured after 10 mins by LC-MS/MS analysis. The class given is subcellular.
For test [7], the target named is Cyclin-dependent kinase 1 (Homo sapiens, UniProt P06493). Nature of the test: Inhibition of CDC2 in human HeLa cells lysate pre incubated for 15 mins followed by ADP acyl phosphate probe addition and measured after 10 mins by LC-MS/MS analysis. The class given is subcellular. The gist of the method:
(§1)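 KiNativ profiling in HeLa lysate (5 mg/mL total protein). Lysate incubated 15 min with inhibitor at 50, 10, 2, 0.8 or 0 μM. ATP or ADP acylphosphate probe then added (5 μM final) and reacted 10 min. Reaction stopped with urea and analysed by targeted MS, using up to four fragment ions per kinase peptide-probe conjugate. % inhibition taken against untreated lysate. Run in duplicate.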

For test [8], the target named is Serine/threonine-protein kinase WNK1 (Homo sapiens, UniProt Q9H4A3). In words: Inhibition of Wnk1 in human HeLa cells lysate pre incubated for 15 mins followed by ATP acyl phosphate probe addition and measured after 10 mins by LC-MS/MS analysis. The class given is subcellular.
In test [9] the target is Dual specificity mitogen-activated protein kinase kinase 7 (Homo sapiens, UniProt O14733). Nature of the test: Inhibition of MAP2K7 in human HeLa cells lysate pre incubated for 15 mins followed by ADP acyl phosphate probe addition and measured after 10 mins by LC-MS/MS analysis. The class given is subcellular.
Test [10] addresses Cyclin-dependent kinase 9 (Homo sapiens, UniProt P50750). In words: Inhibition of CDK9 in human HeLa cells lysate pre incubated for 15 mins followed by ATP acyl phosphate probe addition and measured after 10 mins by LC-MS/MS analysis. The class given is subcellular. The gist of the method: as §1
Test [11] concerns the target Phosphatidylinositol 4-kinase alpha (Homo sapiens, UniProt P42356). Nature of the test: Inhibition of PIK4CA in human HeLa cells lysate at 50 uM pre incubated for 15 mins followed by ATP acyl phosphate probe addition and measured after 10 mins by LC-MS/MS analysis relative to control. The class given is subcellular. The note with it: time 25.0 min.
Test [12] is described as follows: Inhibition of PRKX/PRKY in human HeLa cells lysate at 10 uM pre incubated for 15 mins followed by ADP acyl phosphate probe addition and measured after 10 mins by LC-MS/MS analysis relative to control. The note with it: 25 min, condition cancer.
Test [13] deals with Serine/threonine-protein kinase 24 (Homo sapiens, UniProt Q9Y6E0). Nature of the test: Inhibition of MST3 in human HeLa cells lysate at 2 uM pre incubated for 15 mins followed by ATP acyl phosphate probe addition and measured after 10 mins by LC-MS/MS analysis relative to control. The class given is subcellular. The note with it: time 25.0 min.
Chain of Serine/threonine-protein kinase 24 (Q9Y6E0 whole entry, looked up): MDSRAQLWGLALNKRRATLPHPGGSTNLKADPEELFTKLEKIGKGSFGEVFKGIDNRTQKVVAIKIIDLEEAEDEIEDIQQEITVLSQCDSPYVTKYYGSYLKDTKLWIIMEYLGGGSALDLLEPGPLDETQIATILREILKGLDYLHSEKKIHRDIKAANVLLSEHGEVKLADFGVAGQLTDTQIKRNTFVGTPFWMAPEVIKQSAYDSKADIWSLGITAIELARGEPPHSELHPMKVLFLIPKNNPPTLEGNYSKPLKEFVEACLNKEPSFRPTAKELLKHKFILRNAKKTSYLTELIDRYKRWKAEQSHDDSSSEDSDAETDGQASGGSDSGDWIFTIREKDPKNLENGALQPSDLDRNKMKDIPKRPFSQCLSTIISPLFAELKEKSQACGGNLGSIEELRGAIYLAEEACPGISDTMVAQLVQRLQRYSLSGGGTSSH
Test [14] has as its target T2, Dual specificity mitogen-activated protein kinase kinase 7 (Homo sapiens) (UniProt O14733).
T2 sequence (whole entry): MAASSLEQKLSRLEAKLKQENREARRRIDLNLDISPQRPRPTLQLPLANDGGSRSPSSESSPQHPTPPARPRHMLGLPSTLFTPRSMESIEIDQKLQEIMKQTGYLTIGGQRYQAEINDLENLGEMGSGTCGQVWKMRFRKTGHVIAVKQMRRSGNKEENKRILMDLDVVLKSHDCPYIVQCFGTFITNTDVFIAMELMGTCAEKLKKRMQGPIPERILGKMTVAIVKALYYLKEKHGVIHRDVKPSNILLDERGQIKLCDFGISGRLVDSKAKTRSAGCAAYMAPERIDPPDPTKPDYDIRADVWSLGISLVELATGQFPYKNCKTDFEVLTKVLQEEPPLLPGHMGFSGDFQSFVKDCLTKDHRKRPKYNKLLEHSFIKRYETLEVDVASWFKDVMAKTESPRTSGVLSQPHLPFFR
In words: Inhibition of MAP2K7 in human HeLa cells lysate at 10 uM pre incubated for 15 mins followed by ADP acyl phosphate probe addition and measured after 10 mins by LC-MS/MS analysis relative to control. The class given is subcellular. The note with it: time 25.0 min.

Test [15] addresses Mixed lineage kinase domain-like protein (Homo sapiens, UniProt Q8NB16). In words: Inhibition of MLKL in human HeLa cells lysate pre incubated for 15 mins followed by ATP acyl phosphate probe addition and measured after 10 mins by LC-MS/MS analysis. The class given is subcellular.
For test [16], the target named is Mitogen-activated protein kinase kinase kinase kinase 2 (Homo sapiens, UniProt Q12851). In words: Inhibition of GCK in human HeLa cells lysate pre incubated for 15 mins followed by ADP acyl phosphate probe addition and measured after 10 mins by LC-MS/MS analysis. The class given is subcellular.
Test [17] in a line: Inhibition of MSK1/2 in human HeLa cells lysate at 2 uM pre incubated for 15 mins followed by ADP acyl phosphate probe addition and measured after 10 mins by LC-MS/MS analysis relative to control. The note with it: 25 min, condition cancer.

Chain of Tyrosine-protein kinase Lyn (P07948 whole entry): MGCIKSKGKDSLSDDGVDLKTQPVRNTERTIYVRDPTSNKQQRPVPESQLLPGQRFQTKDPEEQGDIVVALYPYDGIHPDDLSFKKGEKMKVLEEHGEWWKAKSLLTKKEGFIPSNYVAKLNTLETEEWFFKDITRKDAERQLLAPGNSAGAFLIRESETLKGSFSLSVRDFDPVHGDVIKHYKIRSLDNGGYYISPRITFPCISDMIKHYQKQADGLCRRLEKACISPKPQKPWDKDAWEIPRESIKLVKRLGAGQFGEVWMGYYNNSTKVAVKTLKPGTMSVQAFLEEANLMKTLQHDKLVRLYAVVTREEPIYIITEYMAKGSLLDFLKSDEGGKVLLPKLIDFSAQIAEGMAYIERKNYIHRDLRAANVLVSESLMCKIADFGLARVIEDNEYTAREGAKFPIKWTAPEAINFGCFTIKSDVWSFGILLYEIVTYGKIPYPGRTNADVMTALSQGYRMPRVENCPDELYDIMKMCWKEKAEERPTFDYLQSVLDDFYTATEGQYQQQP
Chain of Serine/threonine-protein kinase 3 (Q13188 whole entry): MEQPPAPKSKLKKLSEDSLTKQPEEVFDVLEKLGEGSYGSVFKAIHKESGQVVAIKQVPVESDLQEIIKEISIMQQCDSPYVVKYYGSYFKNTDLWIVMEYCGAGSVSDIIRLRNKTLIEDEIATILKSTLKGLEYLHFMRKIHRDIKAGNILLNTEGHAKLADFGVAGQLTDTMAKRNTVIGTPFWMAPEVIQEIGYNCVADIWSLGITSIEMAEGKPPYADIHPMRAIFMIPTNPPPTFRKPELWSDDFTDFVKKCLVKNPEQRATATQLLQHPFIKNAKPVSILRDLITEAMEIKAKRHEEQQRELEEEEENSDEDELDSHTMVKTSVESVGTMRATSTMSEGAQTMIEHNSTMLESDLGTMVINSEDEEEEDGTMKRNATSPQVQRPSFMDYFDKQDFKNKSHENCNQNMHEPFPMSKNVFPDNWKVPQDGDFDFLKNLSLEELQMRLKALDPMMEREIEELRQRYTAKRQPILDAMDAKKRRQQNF
Chain of Phosphatidylinositol 4-kinase alpha (P42356 whole entry, looked up): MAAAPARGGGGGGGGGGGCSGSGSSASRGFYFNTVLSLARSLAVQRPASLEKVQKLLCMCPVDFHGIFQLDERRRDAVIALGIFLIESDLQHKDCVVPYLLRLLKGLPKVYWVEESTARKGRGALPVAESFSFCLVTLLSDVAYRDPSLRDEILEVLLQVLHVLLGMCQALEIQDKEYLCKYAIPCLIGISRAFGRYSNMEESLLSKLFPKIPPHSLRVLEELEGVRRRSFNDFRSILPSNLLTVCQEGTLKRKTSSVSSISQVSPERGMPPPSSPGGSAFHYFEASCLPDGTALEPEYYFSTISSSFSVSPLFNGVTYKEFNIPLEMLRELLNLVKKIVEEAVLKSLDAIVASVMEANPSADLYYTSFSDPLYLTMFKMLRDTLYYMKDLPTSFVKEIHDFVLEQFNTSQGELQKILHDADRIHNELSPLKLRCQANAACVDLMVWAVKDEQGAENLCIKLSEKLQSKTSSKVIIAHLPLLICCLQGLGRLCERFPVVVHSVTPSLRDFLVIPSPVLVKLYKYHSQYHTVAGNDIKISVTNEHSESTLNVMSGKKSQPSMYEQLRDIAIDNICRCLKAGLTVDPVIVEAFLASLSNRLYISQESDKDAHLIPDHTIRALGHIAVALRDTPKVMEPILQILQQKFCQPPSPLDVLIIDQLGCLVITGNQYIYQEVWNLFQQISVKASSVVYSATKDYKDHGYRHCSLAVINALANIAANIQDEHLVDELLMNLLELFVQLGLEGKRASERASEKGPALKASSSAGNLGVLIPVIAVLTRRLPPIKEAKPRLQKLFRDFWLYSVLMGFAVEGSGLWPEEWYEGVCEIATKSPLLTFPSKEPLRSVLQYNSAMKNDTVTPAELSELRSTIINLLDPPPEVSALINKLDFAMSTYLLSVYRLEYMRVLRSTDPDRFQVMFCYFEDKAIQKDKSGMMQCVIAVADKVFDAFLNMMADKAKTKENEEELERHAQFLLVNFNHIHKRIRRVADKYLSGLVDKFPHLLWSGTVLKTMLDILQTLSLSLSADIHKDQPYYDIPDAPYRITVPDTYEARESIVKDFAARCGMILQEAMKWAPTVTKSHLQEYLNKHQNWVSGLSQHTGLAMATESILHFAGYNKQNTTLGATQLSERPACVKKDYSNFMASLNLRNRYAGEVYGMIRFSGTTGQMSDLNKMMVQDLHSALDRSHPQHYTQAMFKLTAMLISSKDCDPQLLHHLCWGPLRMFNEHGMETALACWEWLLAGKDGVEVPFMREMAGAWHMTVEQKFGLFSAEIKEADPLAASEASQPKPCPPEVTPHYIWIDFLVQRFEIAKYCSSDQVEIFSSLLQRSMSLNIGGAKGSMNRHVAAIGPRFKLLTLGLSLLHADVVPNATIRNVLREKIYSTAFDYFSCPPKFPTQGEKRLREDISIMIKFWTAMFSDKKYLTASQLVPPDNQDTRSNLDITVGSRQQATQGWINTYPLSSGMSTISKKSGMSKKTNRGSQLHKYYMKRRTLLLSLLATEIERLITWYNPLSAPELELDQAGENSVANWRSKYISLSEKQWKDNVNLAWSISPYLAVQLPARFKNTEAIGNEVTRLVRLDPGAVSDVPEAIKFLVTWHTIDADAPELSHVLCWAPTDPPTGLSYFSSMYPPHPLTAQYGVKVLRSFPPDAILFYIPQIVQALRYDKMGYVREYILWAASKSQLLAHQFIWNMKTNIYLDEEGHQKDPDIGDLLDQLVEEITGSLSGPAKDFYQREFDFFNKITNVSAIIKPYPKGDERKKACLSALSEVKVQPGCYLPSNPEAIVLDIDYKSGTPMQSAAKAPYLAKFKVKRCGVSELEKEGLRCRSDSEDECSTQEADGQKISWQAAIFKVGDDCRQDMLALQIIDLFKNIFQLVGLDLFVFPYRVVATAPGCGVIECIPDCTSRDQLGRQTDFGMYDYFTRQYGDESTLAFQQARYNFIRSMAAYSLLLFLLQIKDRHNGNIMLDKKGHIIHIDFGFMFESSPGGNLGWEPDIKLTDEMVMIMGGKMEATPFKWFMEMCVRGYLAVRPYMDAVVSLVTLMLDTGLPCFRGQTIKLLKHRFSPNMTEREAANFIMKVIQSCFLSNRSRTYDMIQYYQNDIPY
Chain of Mixed lineage kinase domain-like protein (Q8NB16 whole entry, the tested form may be a part): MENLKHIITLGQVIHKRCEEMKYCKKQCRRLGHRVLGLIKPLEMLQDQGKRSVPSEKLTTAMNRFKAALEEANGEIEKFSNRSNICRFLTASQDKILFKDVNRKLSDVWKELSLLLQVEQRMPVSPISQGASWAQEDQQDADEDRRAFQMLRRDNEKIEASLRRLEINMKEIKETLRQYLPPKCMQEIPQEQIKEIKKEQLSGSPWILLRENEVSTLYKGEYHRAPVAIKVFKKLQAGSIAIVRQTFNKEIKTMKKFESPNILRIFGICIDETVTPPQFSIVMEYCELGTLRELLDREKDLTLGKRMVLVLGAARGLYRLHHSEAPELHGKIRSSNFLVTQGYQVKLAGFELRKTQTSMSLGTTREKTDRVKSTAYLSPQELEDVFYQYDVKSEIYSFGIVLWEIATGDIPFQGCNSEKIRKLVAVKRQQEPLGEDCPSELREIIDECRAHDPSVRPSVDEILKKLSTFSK
Chain of Cyclin-dependent kinase 9 (P50750 whole entry): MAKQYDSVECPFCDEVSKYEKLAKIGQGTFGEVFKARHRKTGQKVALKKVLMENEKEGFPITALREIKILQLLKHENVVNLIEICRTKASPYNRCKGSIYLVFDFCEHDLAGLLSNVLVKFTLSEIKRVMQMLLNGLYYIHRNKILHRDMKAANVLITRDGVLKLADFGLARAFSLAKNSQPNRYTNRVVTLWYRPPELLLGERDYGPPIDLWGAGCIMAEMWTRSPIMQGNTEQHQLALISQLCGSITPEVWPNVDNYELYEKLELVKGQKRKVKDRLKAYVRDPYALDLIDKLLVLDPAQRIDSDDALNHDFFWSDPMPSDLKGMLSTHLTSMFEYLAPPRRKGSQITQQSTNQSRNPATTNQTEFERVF
Chain of Cyclin-dependent kinase 1 (P06493 whole entry, the tested form may be a part): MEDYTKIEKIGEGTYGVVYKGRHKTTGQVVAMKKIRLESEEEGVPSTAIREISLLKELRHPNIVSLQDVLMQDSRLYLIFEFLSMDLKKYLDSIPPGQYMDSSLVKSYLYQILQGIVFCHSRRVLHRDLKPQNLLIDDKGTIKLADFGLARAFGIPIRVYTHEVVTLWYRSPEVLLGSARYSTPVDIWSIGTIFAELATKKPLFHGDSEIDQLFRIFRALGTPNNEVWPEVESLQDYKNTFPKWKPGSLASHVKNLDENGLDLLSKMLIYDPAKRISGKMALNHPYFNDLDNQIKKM

One may read the IC50 as the concentration at which inhibition is half-maximal. Broadly, the inhibition is the drop in the measured response relative to a control, in per cent. `CCOc1cc(N2CCC(O)CC2)ccc1Nc1ncc2c(n1)N(C)c1ccccc1C(=O)N2C`: the concentration for half-maximal inhibition (IC50) in test [1] was > 50 µM; in [3], > 50 µM; in [6], 31 µM; in test [7], > 50 µM; in test [8], > 50 µM; in test [9], > 50 µM. Moreover, the IC50 in [10], in test [15] and in test [16] was > 50 µM throughout. Further, the inhibition in test [2] was 15.1%; in [4], 4.9%; in test [5], -3%; in test [11], 58%; in test [13] it was -3.8%; in test [14], -9.9%. Further, the inhibition at 10 µM in [12] was -14.3%. The inhibition at 2 µM in test [17] was found to be 23.1%.
